Calls of active or inactive are those of the source.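 The calls were made as follows, unless noted: active = viability loss from added drug above about 55%, and viability with drug at most 40%, in both replicates (limit read from the data, passing the limit was not always enough); inconclusive = both conditions met in only one replicate; inactive = neither replicate meets both conditions.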
Assays:
[1] = HUVEC growth inhibition – cell-based, human, primary screen (AID 575;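 active = viability at or below 30% in both replicate assays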;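 also: 100% = median of untreated cell wells with 0.1% DMSO on each plate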); conditions: HUVEC proliferation, CellTiter-Glo luminescence, 72 h; at 10 µM; stronger effect = lower value
Procedure, shortened: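 Assay system: Primary human umbilical vein endothelial cells | Quantity: 1250 cells per well | Medium: Supplemented EBM, 2% fetal bovine serum | Detection: CellTiter-Glo luminescence measuring cellular ATP | Read-out: % viability vs DMSO wells | Plate: Collagen-coated 384-well format | Times: 72 h exposure, 37 °C, 5% CO2, 30 min RT equilibration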

[2] = growth inhibitors of H69AR lung tumor, primary screen, human, duplicate replicates (AID 580;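 active = viability at or under a set limit in both replicates, limit being median viability minus 3 SD, cut at about 48% in these data, passing the limit was not always enough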;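 also: 100% = mean luminescence of untreated wells and 0% = no signal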); conditions: H69AR lung tumor cells viability, ATP luminescence, 72 h; at 10 µM; stronger effect = lower value
[3] = reversal of MRP1-mediated doxorubicin resistance, pilot screen, H69AR cells, doxorubicin co-treatment (AID 601); conditions: CellTiter-Glo, 72 h, at 10 µM; for differential viability (reversal): stronger effect = higher value
[4] = 384-well plate pilot, post-Golgi transport modulator project, inhibition of yeast transport mutant growth (AID 636; in the data active = inhibition above about 31%); conditions: absorbance 615 nm, about 18 h, stronger effect = higher value
[5] = growth suppression of yeast trafficking mutant, preliminary HTS, modulators of trafficking downstream of Golgi apparatus project, 1536-format plate, OD 615 nm (AID 637; in the data active = inhibition above about 30%); conditions: yeast transport mutant growth, absorbance 615 nm, 18 h; stronger effect = higher value
[6] = H69AR cells + 2 uM doxorubicin, measured here: viability with 2 uM doxorubicin, stronger effect = lower value
[7] = H69AR cells, compound alone cytotoxicity

Structure (SMILES)	viability [1]	viability [2]	differential viability (reversal) ([3]; H69AR cells + 2 uM doxorubicin)	viability [3, 6]	viability [3, 7]	inhibition [4]	inhibition [5]
CCS(=O)(=O)N1CCC(C(=O)NCc2cccs2)CC1	87.2% (inactive)	99.3% (inactive)	9.73% (inactive)	89.6%	99.3%	-1.04% (inactive)	-3.02% (inactive)
Cc1c(O)c(CN2CCCCC2)cc2c3c(c(=O)oc12)CCC3	103% (inactive)	82.2% (inactive)	-0.59% (inactive)	82.8%	82.2%	-6.84% (inactive)	5.08% (inactive)
CN(C)S(=O)(=O)n1cnc(-c2ccccc2)c1-c1ccccc1	99.8% (inactive)	98.3% (inactive)	-3.79% (inactive)	102%	98.3%	-1.32% (inactive)	-2.86% (inactive)
O=C(NC1=NCCS1)c1nc(-c2ccccc2)n(-c2ccccc2)n1	70.4% (inactive)	101% (inactive)	8.75% (inactive)	92.1%	101%	-3.73% (inactive)	0.63% (inactive)
COc1ccc(OC)c(CNC(=O)CCN2C(=O)COc3ccccc32)c1	90.1% (inactive)	91.8% (inactive)	3.34% (inactive)	88.5%	91.8%	-1.32% (inactive)	-2.06% (inactive)
COc1cccc(C(=O)Nc2cnc(NC(=O)c3ccco3)cc2C)c1	103% (inactive)	86.6% (inactive)	8.55% (inactive)	78.1%	86.6%	-2.21% (inactive)	-4.44% (inactive)
CCCC(=O)Nc1ccc(NC(=O)c2cccs2)cn1	95.9% (inactive)	87.8% (inactive)	5.45% (inactive)	82.3%	87.8%	-2.99% (inactive)	-2.86% (inactive)
Cc1ccc(O)c(C(=O)c2cc(C#N)c(=O)n(CC3CCCO3)c2)c1 (stereo not drawn)	93.2% (inactive)	89.7% (inactive)	-2.82% (inactive)	92.6%	89.7%	-1.3% (inactive)	0.16% (inactive)
CN=C(C)C1=C(O)C(C(=O)OC)C(C)(C)CC1=O (stereo not drawn)	108% (inactive)	98.5% (inactive)	3.21% (inactive)	95.3%	98.5%	-1.43% (inactive)	2.7% (inactive)
COc1cccc(Nc2c(F)c(F)c(F)c(F)c2C(=O)O)c1	92.2% (inactive)	99.7% (inactive)	9.22% (inactive)	90.5%	99.7%	-5.84% (inactive)	-1.27% (inactive)
Cc1nn(C)c(C)c1NC(=O)CCSc1nc(-c2ccco2)cc(C(F)(F)F)n1	93% (inactive)	98.8% (inactive)	3.76% (inactive)	95%	98.8%	-2.93% (inactive)	4.44% (inactive)
CCOC(=O)CC(=O)c1cc(OC)c(OC)c(OC)c1	97.1% (inactive)	107% (inactive)	11.3% (inactive)	95.6%	107%	-0.53% (inactive)	-3.49% (inactive)
COCC(=O)Nc1sc2c(c1C(=O)OC)CCC(C)C2 (stereo not drawn)	88.4% (inactive)	94.8% (inactive)	4.53% (inactive)	90.3%	94.8%	-2.76% (inactive)	5.08% (inactive)
COc1ccc(-c2nn3c(-c4cccc(C)c4)nnc3s2)cc1OC	51.1% (inactive)	35.2% (active)	-44% (inactive)	79.2%	35.2%	-0.4% (inactive)	-4.13% (inactive)
O=C(CCN1CCN(CCO)CC1)Nc1ccc(OCc2ccccc2)cc1	76.5% (inactive)	88.9% (inactive)	6.03% (inactive)	82.9%	88.9%	-2.6% (inactive)	-6.67% (inactive)
Cc1ccc(C2C(C#N)=C(N)Oc3cc4c(cc32)OCO4)cc1 (stereo not drawn)	48.4% (inactive)	10.2% (active)	-44.2% (inactive)	54.4%	10.2%	-4.42% (inactive)	1.27% (inactive)
Nc1nnc(SCC(=O)N2CCN(c3ccccc3)CC2)n1-c1ccccc1	80.6% (inactive)	90% (inactive)	7.97% (inactive)	82.1%	90%	-0.78% (inactive)	2.06% (inactive)
O=C(CSc1nc(C2CCCCC2)n(-c2ccccc2)n1)NCCN1C(=O)CSC1=O	103% (inactive)	98.8% (inactive)	-4.29% (inactive)	103%	98.8%	-5.84% (inactive)	1.27% (inactive)
COc1ccc2c(c1)C(=O)N(c1ccccc1OC)C(=O)C2	74.9% (inactive)	92.8% (inactive)	-8.61% (inactive)	101%	92.8%	-3.87% (inactive)	0.32% (inactive)
